The source of these data is article PMC4980721 (Cellular and molecular gastroenterology and hepatology, 2016).

The subject of test [1] is SW620 cells. The test can be described thus: Apparent association time constant by flow cytometry. In kind it is binding, human. As to conditions: from k = 0.83 min^−1.
Test [2] concerns human proximal colon FFPE specimens. Nature of the test: Immunofluorescence of proximal human colon specimens with claudin-1 peptide. Conditions: human proximal colon FFPE sections, 5 µM peptide 10 min at RT. A digest of the protocol:
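FFPE sections (5 µm) deparaffinized. Antigen retrieval: boiling 10 mM sodium citrate, 0.05% Tween, pH 6.0, then sub-boiling 15 min. Protein serum block 15 min RT. 5 µM Cy5.5-labeled peptide 10 min RT, then anti-claudin-1 (1:200) overnight and AF488 secondary (1:500) 1 h RT, DAPI mount. Equal exposure; mean intensity from three 20×20 µm² boxes within epithelium per image, avoiding saturation.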

For a further test, the system named is SW480 cells. Nature of the test: Cell binding assay, confocal microscopy. In kind it is cell-based, human. A digest of the protocol: (§1)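 Cells grown in DMEM + 10% FBS + 1% penicillin/streptomycin at 37°C, 5% CO2, then seeded at ~0.5×10^6 cells/mL on coverslips. Next day, 10 µM Cy5.5-labeled test peptide or Cy5.5-labeled control peptide added for 1 h at 4°C. Fixed in 4% PFA 10 min RT, DAPI counterstain, confocal imaging. Intensities from 10 random cells in 3 independent images; one-way ANOVA.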

A further test has as its system HCT116 cells. Nature of the test: Cell binding assay, confocal microscopy. In kind it is cell-based, human.
A further test relates to claudin-1 (CLDN1). Nature of the test: siRNA knockdown of claudin-1 expression, peptide and antibody staining. The class given is cell-based, human. Conditions: control and CLDN1 siRNA, confocal. A digest of the protocol:
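SW620 cells seeded at 0.2×10^6 cells/mL, transfected with DharmaFECT1 plus 25 nM CLDN1 SMARTpool or control siRNA for 72 h, then passaged onto coverslips. Knockdown checked by western blot. Staining: 5 µM Cy5.5-labeled peptide or control peptide 30 min at 4°C, then 4% PFA fixation; or methanol fixation, anti-CLDN1 5 µg/mL 1 h RT, AF488 secondary. Two-way ANOVA on average intensity (10 cells/slide, 2 slides/condition).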

In test [3] the test system is SW620 cells. The test can be described thus: Cell binding assay, confocal microscopy. The class given is cell-based, human. The gist of the method: as §1

Where “and” joins values, the source holds several entries; their conditions need not be identical. Identical values can stand only once.

RTSPSSR [RTS*-Cy5.5]: in the test on SW620 cells [1], the “time constant / time scale for binding corresponding to k” value was < 1.2 min and ~ 1.2 min. Besides, the “mean (±std) fluorescence intensity, SSA” value in test [2] (n = 11 SSA) is given as 20.1±13.3. The “mean (±std) fluorescence intensity, normal” value in test [2] (n = 28 normal) came out at 9.1±6.0.
On to SPTSSRR [SPT*-Cy5.5], for which the “binding to cell surface on confocal microscopy” value with SW480 cells, in the test on HCT116 cells and in the test on SW620 cells [3] was “minimal binding” each time. Moreover, the “binding / signal in SW620 cells transfected with siCL or siCLDN1” value with claudin-1 (CLDN1) was “minimal binding”.
